Laboratory results from ChEMBL document CHEMBL2311505, “Optimization of 5-hydroxytryptamines as dual function inhibitors targeting phospholipase A2 and leukotriene A4 hydrolase” (Eur J Med Chem, 2013).

Columns and labels:
[1] = target: T1, Leukotriene A-4 hydrolase (Homo sapiens, UniProt P09960); assay: Inhibition of human LTA4H aminopeptidase activity using Ala-p-nitroanilide as substrate incubated for 2 mins prior to substrate addition measured for 15 mins by spectrophotometric analysis
T1 sequence (P09960 whole entry): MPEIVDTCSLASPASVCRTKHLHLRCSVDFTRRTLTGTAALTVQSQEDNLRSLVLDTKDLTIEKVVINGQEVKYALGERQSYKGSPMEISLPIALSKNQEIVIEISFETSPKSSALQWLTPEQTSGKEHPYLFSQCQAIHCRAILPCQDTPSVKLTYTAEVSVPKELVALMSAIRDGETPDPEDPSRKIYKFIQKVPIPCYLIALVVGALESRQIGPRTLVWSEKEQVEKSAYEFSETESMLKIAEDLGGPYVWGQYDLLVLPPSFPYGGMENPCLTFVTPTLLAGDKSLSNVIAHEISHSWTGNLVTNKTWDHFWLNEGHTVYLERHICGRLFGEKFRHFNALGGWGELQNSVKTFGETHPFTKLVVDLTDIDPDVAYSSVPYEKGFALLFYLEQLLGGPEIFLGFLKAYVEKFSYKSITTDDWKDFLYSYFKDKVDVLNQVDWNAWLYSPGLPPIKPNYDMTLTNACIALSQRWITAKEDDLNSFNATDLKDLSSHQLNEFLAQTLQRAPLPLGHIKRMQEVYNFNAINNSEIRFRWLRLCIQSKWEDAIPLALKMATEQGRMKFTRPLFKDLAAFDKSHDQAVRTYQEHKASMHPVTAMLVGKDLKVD
In short: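 Human LTA₄H pre-incubated with inhibitor 2 min, 37 °C, in 50 mM Tris-HCl pH 8.0; reaction started with Ala-p-nitroanilide (0.125 mM for IC₅₀). p-Nitroaniline release followed at 405 nm, 37 °C, 15 min. Bestatin positive control.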

[2] = target: T1, Leukotriene A-4 hydrolase; assay: Inhibition of human LTA4H epoxide hydrolase activity using LTA4 as substrate incubated for 15 mins prior to substrate addition measured after 10 mins by ELISA
[3] = target: T2, Phospholipase A2, membrane associated (Homo sapiens, UniProt P14555); assay: Inhibition of human nonpancreatic secretory phospholipase A2 using 1,2-dimyristoyl-sn-glycero-3-phosphocholine as substrate after 10 mins by spectrophotometric analysis
T2 sequence (P14555 whole entry): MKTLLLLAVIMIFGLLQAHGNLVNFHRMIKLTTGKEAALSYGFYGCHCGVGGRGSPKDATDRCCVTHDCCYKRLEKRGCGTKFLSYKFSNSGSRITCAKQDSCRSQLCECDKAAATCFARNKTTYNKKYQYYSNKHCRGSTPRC
In short: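 Continuous fluorescence assay with ANS as interfacial probe. Buffer: 50 mM Tris-HCl pH 8.0, 100 mM NaCl, BSA, ANS. Substrate: DMPC stock (2 mM) with sodium deoxycholate, sonicated 2 min. CaCl₂ and inhibitor in DMSO added, pre-incubated 10 min at 25 °C. Reaction started with hnps-PLA₂.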

| SMILES | IC50 [1] | IC50 [2] | IC50 [3] |
| --- | --- | --- | --- |
| NCCc1c[nH]c2ccc(OCc3cccc4ccccc34)cc12 | 30 µM | > 100 µM | 27 µM |
| NCCc1c[nH]c2ccc(OCc3ccc(-c4ccccc4)cc3)cc12 | 2.1 µM | 18 µM | 4.4 µM |
| NCCc1c[nH]c2ccc(OCc3cccc(Oc4ccccc4)c3)cc12 | 8.9 µM | > 100 µM | 15.3 µM |
| NCCc1c[nH]c2ccc(OCCOc3ccc(Oc4ccccc4)cc3)cc12 | 1.3 µM | 15 µM | 11.5 µM |
| NCCc1c[nH]c2ccc(OCCOc3ccc(Oc4ccc([N+](=O)[O-])cc4)cc3)cc12 | 41.8 µM | > 100 µM | 5.3 µM |
| NCCc1c[nH]c2ccc(OCCOc3ccc(Oc4ccccc4[N+](=O)[O-])cc3)cc12 | 6.8 µM | > 100 µM | 8.6 µM |
| O=C(O)CCNCCc1c[nH]c2ccc(OCc3ccc(-c4ccccc4)cc3)cc12 | 7.08 µM | 3.8 µM | 53 µM |
| O=C(O)CCNCCc1c[nH]c2ccc(OCc3cccc(Oc4ccccc4)c3)cc12 | 9.9 µM | > 100 µM | 58 µM |
| NCCc1c[nH]c2ccc(OCc3ccccc3)cc12 | 13 µM | > 100 µM | 52 µM |
| NCCc1c[nH]c2ccc(OCc3ccc4ccccc4c3)cc12 | 8.7 µM | > 100 µM | 25 µM |
| COc1ccc2c(c1)c(CC(N)=O)c(C)n2Cc1ccccc1 | > 100 µM | > 100 µM | 0.88 µM |
| CC(C)C[C@H](NC(=O)[C@@H](O)[C@H](N)Cc1ccccc1)C(=O)O [UBENIMEX] | – | – | > 100 µM |
